Data reported in ChEMBL document CHEMBL1125290, “Bis basic substituted diaminobenzobisthiazoles as potential antiarthritic agents” (1992).

Columns and labels:
Type in all cases: functional
[1] = tested on: Rattus norvegicus; assay: Antiinflammatory activity against D-adjuvant arthritis in uninjected rat paw at the dose of 200 mg/kg by oral administration
[2] = tested on: Rattus norvegicus; assay: Antiinflammatory activity against D-adjuvant arthritis in injected rat paw at the dose of 200 mg/kg by oral administration
[3] = species: Rattus norvegicus; assay: Antiinflammatory activity in D-adjuvant induced arthritis in rat measured by the change in body weight; set-up: concentration or dose not given beside the values
[4] = tested on: Rattus norvegicus; assay: Antiinflammatory activity against carrageenan induced rat paw edema (CPE), dosed orally
In short: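 Male Sprague–Dawley rats (150 ± 10 g), five per group. Compound or vehicle given orally in 0.5% methylcellulose 1 h before subplantar injection of 0.1 mL 1% carrageenan in saline into the right hind paw. Paw volume measured by mercury displacement before dosing and 3 h after carrageenan; the difference is the edema volume. ANOVA with Dunnett's t test.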

[5] = tested on: Rattus norvegicus; assay: Antiinflammatory activity against D-adjuvant arthritis in injected rat paw at the dose of 50 mg/kg by oral administration
[6] = tested on: Rattus norvegicus; assay: Antiinflammatory activity against D-adjuvant arthritis in uninjected rat paw at the dose of 50 mg/kg by oral administration
In short: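 Rat developing adjuvant arthritis screen with oral dosing on a prophylactic protocol. Percent change in body weight versus untreated animals was recorded as a preliminary toxicity sign. Significance was assessed against controls by two-tailed Student's t test, p < 0.05.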

[7] = tested on: Rattus norvegicus; assay: Antiinflammatory activity against D-adjuvant arthritis in injected rat paw at the dose of 25 mg/kg by oral administration
[8] = tested on: Rattus norvegicus; assay: Antiinflammatory activity against D-adjuvant arthritis in uninjected rat paw at the dose of 25 mg/kg by oral administration

| Structure (SMILES) | inhibition in vivo at 200 mg/kg [1] [%] | inhibition in vivo at 200 mg/kg [2] [%] | Activity [3] [%] | Inhibition [4] [%] | inhibition in vivo at 50 mg/kg [5] [%] | inhibition in vivo at 50 mg/kg [6] [%] | inhibition in vivo at 25 mg/kg [7] [%] | inhibition in vivo at 25 mg/kg [8] [%] |
| --- | --- | --- | --- | --- | --- | --- | --- | --- |
| Nc1nc2c(Br)c3nc(N)sc3cc2s1 | 37 | 47 | 10 | 33 |  |  |  |  |
| CCC1CCCCN1CC(=O)Nc1nc2cc3nc(NC(=O)CN4CCCCC4CC)sc3cc2s1 (stereo unspecified) | 65 | 34 | -1 | 12 |  |  |  |  |
| CC1CCCC1NCC(=O)Nc1nc2cc3nc(NC(=O)CNC4CCCC4C)sc3cc2s1 (stereo unspecified) |  |  | -22 | 36 | 0 | 0 |  |  |
| CCOC(=O)c1c2sc(NC(=O)CN(CC)CC)nc2c(Cl)c2nc(NC(=O)CN(CC)CC)sc12 |  |  | -16 | 5 | 0 | 0 |  |  |
| O=C(CN1CCSCC1)Nc1nc2cc3nc(NC(=O)CN4CCSCC4)sc3cc2s1 | 43 | 0 | 6 | 7 |  |  |  |  |
| CC(C)N(CC(=O)Nc1nc2cc3nc(NC(=O)CN(C(C)C)C(C)C)sc3cc2s1)C(C)C |  |  | -5 | 0 | 0 | 0 |  |  |
| Nc1nc2c(Cl)c3nc(N)sc3c(C(F)(F)F)c2s1 | 12 | 0 | 3 | 13 |  |  |  |  |
| CC(=O)c1ccc(N2CCN(CC(=O)Nc3nc4cc5nc(NC(=O)CN6CCN(c7ccc(C(C)=O)cc7)CC6)sc5cc4s3)CC2)cc1 |  |  | -7 | 40 | 0 | 0 |  |  |
| O=C(CN1CCSC1)Nc1nc2cc3nc(NC(=O)CN4CCSC4)sc3cc2s1 |  |  | 11 | 11 | 26 | 27 |  |  |
| CCOCCN(CCOCC)CC(=O)Nc1nc2cc3nc(NC(=O)CN(CCOCC)CCOCC)sc3cc2s1 |  |  | 0 | 0 | 16 | 21 |  |  |
| O=C(CN1CCN(c2ccccn2)CC1)Nc1nc2cc3nc(NC(=O)CN4CCN(c5ccccn5)CC4)sc3cc2s1 |  |  | -2 | 9 | 0 | 16 |  |  |
| CC(C)NCC(=O)Nc1nc2cc3nc(NC(=O)CNC(C)C)sc3cc2s1 |  |  | 7 | 28 | 9 | 11 |  |  |
| CCOC(=O)c1c2nc(NC(=O)CN(CC)CC)sc2cc2sc(NC(=O)CN(CC)CC)nc12 |  |  | -9 | 32 | 7 | 0 |  |  |
| CCN(CC)CC(=O)Nc1nc2cc3nc(NC(=O)CN(CC)CC)sc3c([N+](=O)[O-])c2s1 |  |  | -16 | 23 | 11 | 12 |  |  |
| CC1CCCN(CC(=O)Nc2nc3cc4nc(NC(=O)CN5CCCC(C)C5)sc4cc3s2)C1 (stereo unspecified) | 63 | 34 | 6 | 19 |  |  |  |  |
| O=C(CN1CCN(c2cccc(C(F)(F)F)c2)CC1)Nc1nc2cc3nc(NC(=O)CN4CCN(c5cccc(C(F)(F)F)c5)CC4)sc3cc2s1 |  |  | 4 | 0 | 39 | 73 |  |  |
| CCOC(=O)CN1CCN(CC(=O)Nc2nc3cc4nc(NC(=O)CN5CCN(CC(=O)OCC)CC5)sc4cc3s2)CC1 |  |  | -11 | 14 | 0 | 0 |  |  |
| COc1cc2nc(N)sc2c2nc(N)sc12 |  |  | -29 | 43 | 34 | 35 |  |  |
| CCN(CC)CC(=O)N(CC)c1nc2cc3nc(N(CC)C(=O)CN(CC)CC)sc3cc2s1 |  |  | -4 | 18 | 14 | 0 |  |  |
| O=C(O)CNc1nc2cc3nc(NCC(=O)O)sc3cc2s1 | 2 | 0 | -25 | 2 |  |  |  |  |
| CN1CCN(CC(=O)Nc2nc3cc4nc(NC(=O)CN5CCN(C)CC5)sc4cc3s2)CC1 |  |  | -25 | 28 | 0 | 0 |  |  |
| CCN(CC)CC(=O)Nc1nc2c(C)c3nc(NC(=O)CN(CC)CC)sc3c(Cl)c2s1 |  |  | -37 | 18 | 42 | 16 |  |  |

| Structure (SMILES) | inhibition in vivo at 200 mg/kg [1] [%] | inhibition in vivo at 200 mg/kg [2] [%] | Activity [3] [%] | Inhibition [4] [%] | inhibition in vivo at 50 mg/kg [5] [%] | inhibition in vivo at 50 mg/kg [6] [%] | inhibition in vivo at 25 mg/kg [7] [%] | inhibition in vivo at 25 mg/kg [8] [%] |
| --- | --- | --- | --- | --- | --- | --- | --- | --- |
| O=C(CN1CCCCC1CC1CCCCC1)Nc1nc2cc3nc(NC(=O)CN4CCCCC4CC4CCCCC4)sc3cc2s1 (stereo unspecified) |  |  | 1 | 0 | 0 | 0 |  |  |
| O=C(CN1CCCC(CO)C1)Nc1nc2cc3nc(NC(=O)CN4CCCC(CO)C4)sc3cc2s1 (stereo unspecified) |  |  | -4 | 16 | 25 | 47 |  |  |
| O=C(CNC1CCCCC1)Nc1nc2cc3nc(NC(=O)CNC4CCCCC4)sc3cc2s1 |  |  | 8 | 20 | 3 | 59 |  |  |
| CCN(CC)CC(=O)Nc1nc2cc3nc(NC(=O)CN(CC)CC)sc3c(N)c2s1 |  |  | -35 | 53 | 26 | 38 |  |  |
| CCN(CC)CC(=O)Nc1nc2cc3nc(NC(=O)CN(CC)CC)sc3c(OC)c2s1 |  |  | 10 | 17 | 19 | 0 |  |  |
| CCOC(=O)c1c2sc(NC(=O)CN(CC)CC)nc2c(C)c2nc(NC(=O)CN(CC)CC)sc12 |  |  | -12 | 35 | 15 | 50 |  |  |
| O=C(CNC1CCCC1)Nc1nc2cc3nc(NC(=O)CNC4CCCC4)sc3cc2s1 |  |  | 10 | 13 | 43 | 70 |  |  |
| N#Cc1c2sc(N)nc2c(Cl)c2nc(N)sc12 | 37 | 47 | 3 | 7 |  |  |  |  |
| CCN(CC)CC(=O)N(C)c1nc2c(ccc3sc(N(C)C(=O)CN(CC)CC)nc32)s1 |  |  | 4 | 21 | 0 | 34 |  |  |
| O=C(CN1CCN(c2ccc(F)cc2)CC1)Nc1nc2cc3nc(NC(=O)CN4CCN(c5ccc(F)cc5)CC4)sc3cc2s1 |  |  | 12 | 11 | 41 | 79 |  |  |
| CCNC(=O)Nc1nc2cc3nc(NC(=O)NCC)sc3cc2s1 |  |  | -1 | 6 | 0 | 15 |  |  |
| CC1CCC(NCC(=O)Nc2nc3cc4nc(NC(=O)CNC5CCC(C)C5)sc4cc3s2)C1 (stereo unspecified) |  |  | -7 | 11 | 11 | 30 |  |  |
| CCN(CC)C(=O)CNc1nc2cc3nc(NCC(=O)N(CC)CC)sc3cc2s1 |  |  | -18 | 5 | 58 | 55 |  |  |
| CC1CC(C)CN(CC(=O)Nc2nc3cc4nc(NC(=O)CN5CC(C)CC(C)C5)sc4cc3s2)C1 (stereo unspecified) |  |  | -3 | 15 | 29 | 11 |  |  |
| CCN(CC)CC(=O)Nc1nc2c(Cl)c3nc(NC(=O)CN(CC)CC)sc3c(-c3ccccc3)c2s1 |  |  | -6 | 35 | 13 | 7 |  |  |
| CCN(CC)CC(=O)Nc1nc2cc3nc(N)sc3cc2s1 |  |  | -20 | 13 | 34 | 61 |  |  |
| CCOC(=O)N1CCN(CC(=O)Nc2nc3cc4nc(NC(=O)CN5CCN(C(=O)OCC)CC5)sc4cc3s2)CC1.Cl.Cl |  |  | -17 | 17 | 26 | 60 |  |  |
| CCN(CC)CC(=O)Nc1nc2cc3nc(NC(=O)CN(CC)CC)sc3c(C)c2s1.Cl.Cl |  |  | -37 | 8 | 59 | 100 |  |  |
| Cl.Cl.O=C(CN1CCCCC1)Nc1nc2cc3nc(NC(=O)CN4CCCCC4)sc3cc2s1 | 79 | 56 | -6 | 0.8 |  |  |  |  |
| CCN(CC)CC(=O)Nc1nc2c(C(F)(F)F)c3nc(NC(=O)CN(CC)CC)sc3c(Cl)c2s1.Cl.Cl |  |  | -22 | 18 |  |  | 57 | 100 |
| CCN(CC)CC(=O)N(C)c1nc2cc3nc(N(C)C(=O)CN(CC)CC)sc3cc2s1.Cl.Cl |  |  | -16 | 16 | 0 | 16 |  |  |
| CCCN(CCC)CC(=O)Nc1nc2cc3nc(NC(=O)CN(CCC)CCC)sc3cc2s1.Cl.Cl |  |  | -11 | 46 | 29 | 47 |  |  |
